Assay results as given in ChEMBL document CHEMBL1629690, “Development of hexadecyloxypropyl tenofovir (CMX157) for treatment of infection caused by wild-type and nucleoside/nucleotide-resistant HIV” (Antimicrob Agents Chemother, 2010).

Key:
[1] = tested on: Human immunodeficiency virus 1; experiment: Antiviral activity against HIV1 isolate 056 expressing wild type reverse transcriptase gene by phenosense assay; assay type: functional, organism-based; settings: Human immunodeficiency virus 1, isolate 056
Summary of the method: (§1)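 In the PhenoSense recombinant virus assay, virus was tested against increasing drug concentrations. EC50 came from the inhibition curve and was compared with a drug-sensitive reference virus.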

[2] = tested on: Human immunodeficiency virus 1; experiment: Antiviral activity against HIV1 isolate 057 expressing wild type reverse transcriptase gene by phenosense assay; assay type: functional, organism-based; settings: Human immunodeficiency virus 1, isolate 057; summary of the method: as §1
[3] = tested on: Human immunodeficiency virus 1; experiment: Antiviral activity against HIV1 isolate 058 harboring reverse transcriptase M41L/D67N/K70R/L210W/T215F/K219Q mutant gene by phenosense assay; assay type: functional, organism-based; settings: Human immunodeficiency virus 1, isolate 058
Summary of the method: (§2)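 Recombinant-virus PhenoSense HIV assay run on a panel of 30 NRTI-resistant HIV-1 mutants and two wild-type viruses. Each virus is tested across increasing drug concentrations to give an inhibition curve and EC50. Fold change is the test recombinant EC50 divided by the EC50 of the drug-sensitive wild-type reference virus.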

[4] = tested on: Human immunodeficiency virus 1; experiment: Antiviral activity against HIV1 isolate 060 harboring reverse transcriptase M41L/D67N/K70R/L210W/T215Y/K219E mutant gene by phenosense assay; assay type: functional, organism-based; settings: Human immunodeficiency virus 1, isolate 060; summary of the method: as §2
[5] = tested on: Human immunodeficiency virus 1; experiment: Antiviral activity against HIV1 isolate 063 harboring reverse transcriptase M41L/D67N/K70R/M184V/L210W/T215Y/K219E mutant gene by phenosense assay; assay type: functional, organism-based; settings: Human immunodeficiency virus 1, isolate 063; summary of the method: as §2
[6] = tested on: Human immunodeficiency virus 1; experiment: Antiviral activity against HIV1 isolate 066 harboring reverse transcriptase 184V mutant gene by phenosense assay; assay type: functional, organism-based; settings: Human immunodeficiency virus 1, isolate 066; summary of the method: as §2
[7] = tested on: Human immunodeficiency virus 1; experiment: Antiviral activity against HIV1 isolate 067 harboring reverse transcriptase A62V/D67G/T69SVG/V75I/T215I mutant gene by phenosense assay; assay type: functional, organism-based; settings: Human immunodeficiency virus 1, isolate 067; summary of the method: as §2
[8] = tested on: Human immunodeficiency virus 1; experiment: Antiviral activity against HIV1 isolate 070 harboring reverse transcriptase 65R/S68G mutant gene by phenosense assay; assay type: functional, organism-based; settings: Human immunodeficiency virus 1, isolate 070; summary of the method: as §2
[9] = tested on: Human immunodeficiency virus 1; experiment: Antiviral activity against HIV1 isolate 153 harboring reverse transcriptase L74V mutant gene by phenosense assay; assay type: functional, organism-based; settings: Human immunodeficiency virus 1, isolate 153; summary of the method: as §2
[10] = tested on: Human immunodeficiency virus 1; experiment: Antiviral activity against HIV1 isolate 160 harboring reverse transcriptase S68G/V75(I/T)/F77L/Y115F/F116Y /Q151M mutant gene by phenosense assay; assay type: functional, organism-based; settings: Human immunodeficiency virus 1, isolate 160; summary of the method: as §2
[11] = tested on: Human immunodeficiency virus 1; experiment: Antiviral activity against HIV1 isolate 162 harboring reverse transcriptase A62V/V75I/F77L/Y115F/F116Y/Q151M/M184V mutant gene by phenosense assay; assay type: functional, organism-based; settings: Human immunodeficiency virus 1, isolate 162; summary of the method: as §2
[12] = tested on: Human immunodeficiency virus 1; experiment: Antiviral activity against HIV1 isolate 185 harboring reverse transcriptase T215Y mutant gene by phenosense assay; assay type: functional, organism-based; settings: Human immunodeficiency virus 1, isolate 185; summary of the method: as §2
[13] = tested on: Human immunodeficiency virus 1; experiment: Antiviral activity against HIV1 isolate 192 harboring reverse transcriptase M41L/T215Y mutant gene by phenosense assay; assay type: functional, organism-based; settings: Human immunodeficiency virus 1, isolate 192; summary of the method: as §2
[14] = tested on: Human immunodeficiency virus 1; experiment: Antiviral activity against HIV1 isolate 203 harboring reverse transcriptase M41L/L210W/T215Y/M184V mutant gene by phenosense assay; assay type: functional, organism-based; settings: Human immunodeficiency virus 1, isolate 203
Summary of the method: (§3)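 PhenoSense HIV recombinant virus assay: patient-derived HIV-1 with major NRTI resistance mutations tested against increasing drug concentrations to give inhibition curves. EC50 is the concentration giving 50% inhibition. Fold change is the test recombinant EC50 divided by the EC50 of a drug-sensitive wild-type reference virus. Panel of 30 NRTI-resistant isolates plus two wild-type viruses.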

[15] = tested on: Human immunodeficiency virus 1; experiment: Antiviral activity against HIV1 isolate 204 harboring reverse transcriptase M41L/L210W/T215Y/M184V mutant gene by phenosense assay; assay type: functional, organism-based; settings: Human immunodeficiency virus 1, isolate 204; summary of the method: as §3
[16] = tested on: Human immunodeficiency virus 1; experiment: Antiviral activity against HIV1 isolate 206 harboring reverse transcriptase D67N/K70R mutant gene by phenosense assay; assay type: functional, organism-based; settings: Human immunodeficiency virus 1, isolate 206; summary of the method: as §3
[17] = tested on: Human immunodeficiency virus 1; experiment: Antiviral activity against HIV1 isolate 212 harboring reverse transcriptase L210W/T215Y mutant gene by phenosense assay; assay type: functional, organism-based; settings: Human immunodeficiency virus 1, isolate 212; summary of the method: as §3
[18] = tested on: Human immunodeficiency virus 1; experiment: Antiviral activity against HIV1 isolate 215 harboring reverse transcriptase D67N/K70E mutant gene by phenosense assay; assay type: functional, organism-based; settings: Human immunodeficiency virus 1, isolate 215; summary of the method: as §3
[19] = tested on: Human immunodeficiency virus 1; experiment: Antiviral activity against HIV1 isolate 217 harboring reverse transcriptase D67N/K70E/M184V mutant gene by phenosense assay; assay type: functional, organism-based; settings: Human immunodeficiency virus 1, isolate 217; summary of the method: as §3
[20] = tested on: Human immunodeficiency virus 1; experiment: Antiviral activity against HIV1 isolate 063 harboring reverse transcriptase M41L/D67N/K70R/M184V/L210W/T215Y/K219E mutant gene by phenosense assay relative to wild type; assay type: functional; summary of the method: as §2
[21] = tested on: Human immunodeficiency virus 1; experiment: Antiviral activity against HIV1 isolate 066 harboring reverse transcriptase 184V mutant gene by phenosense assay relative to wild type; assay type: functional; summary of the method: as §2
[22] = tested on: Human immunodeficiency virus 1; experiment: Antiviral activity against HIV1 isolate 067 harboring reverse transcriptase A62V/D67G/T69SVG/V75I/T215I mutant gene by phenosense assay relative to wild type; assay type: functional; summary of the method: as §2
[23] = tested on: Human immunodeficiency virus 1; experiment: Antiviral activity against HIV1 isolate 153 harboring reverse transcriptase L74V mutant gene by phenosense assay relative to wild type; assay type: functional; summary of the method: as §2
[24] = tested on: Human immunodeficiency virus 1; experiment: Antiviral activity against HIV1 isolate 162 harboring reverse transcriptase A62V/V75I/F77L/Y115F/F116Y/Q151M/M184V mutant gene by phenosense assay relative to wild type; assay type: functional; summary of the method: as §2
[25] = tested on: Human immunodeficiency virus 1; experiment: Antiviral activity against HIV1 isolate 166 harboring reverse transcriptase L74V mutant gene obtained as site-directed mutant of NL4-3 by phenosense assay relative to wild type; assay type: functional; summary of the method: as §2
[26] = tested on: Human immunodeficiency virus 1; experiment: Antiviral activity against HIV1 isolate 211 harboring reverse transcriptase D67N/K70R/T215F/K219E/M184V mutant gene by phenosense assay relative to wild type; assay type: functional; summary of the method: as §3
[27] = tested on: Human immunodeficiency virus 1; experiment: Antiviral activity against HIV1 7303-3 harboring reverse transcriptase 41L/44D/67N/69D/118I/210W/215Y mutant gene infected in human PBMC by ELISA; assay type: functional, organism-based; settings: Human immunodeficiency virus 1, 7303-3
Summary of the method: (§4)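 Fresh PBMCs pooled from at least two HIV- and HBV-seronegative donors, stimulated with PHA 4 μg/ml for 48–72 h and kept in rhIL-2 20 U/ml. Seeded at 5 × 10^4 cells/well and infected with RT-mutant HIV-1 clones at MOI ~0.1. Nine compound concentrations, triplicate wells, 7-day incubation. EC50 reported as mean ± SD of one to three independent experiments.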

[28] = tested on: Human immunodeficiency virus 1; experiment: Antiviral activity against HIV1 1617-1 harboring reverse transcriptase 69K/70G/75I/77L/116Y/151M/184V mutant gene infected in human PBMC by ELISA; assay type: functional, organism-based; settings: Human immunodeficiency virus 1, 1617-1; summary of the method: as §4
[29] = tested on: Human immunodeficiency virus 1; experiment: Antiviral activity against HIV1 52534-2 harboring reverse transcriptase 41L//74V/210W/215Y/184V/69SSS mutant gene infected in human PBMC by ELISA; assay type: functional, organism-based; settings: Human immunodeficiency virus 1, 52534-2; summary of the method: as §4
[30] = tested on: Human immunodeficiency virus 1; experiment: Antiviral activity against HIV1 71361-1 harboring reverse transcriptase 65R mutant gene infected in human PBMC by ELISA; assay type: functional, organism-based; settings: Human immunodeficiency virus 1, 71361-1; summary of the method: as §4
[31] = tested on: Human immunodeficiency virus 1; experiment: Antiviral activity against HIV1 8415-2 harboring reverse transcriptase 65R/184V mutant gene infected in human PBMC by ELISA; assay type: functional, organism-based; settings: Human immunodeficiency virus 1, 8415-2; summary of the method: as §4

Structure (SMILES)	EC50 [2] [nM]	EC50 [3] [nM]	EC50 [4] [nM]	EC50 [5] [nM]	EC50 [6] [nM]	EC50 [7] [nM]	EC50 [8] [nM]	EC50 [9] [nM]	EC50 [10] [nM]	EC50 [11] [nM]	EC50 [12] [nM]	EC50 [13] [nM]	EC50 [14] [nM]	EC50 [15] [nM]	EC50 [16] [nM]	EC50 [17] [nM]	EC50 [18] [nM]	EC50 [19] [nM]	fold change (FC) [20]	fold change (FC) [21]	other results
Nc1ccn([C@@H]2CS[C@H](CO)O2)c(=O)n1 [LAMIVUDINE]	4400	14000	22000	> 300000	> 300000	46000	71000	7000	90000	> 300000	6100	7600	> 300000	> 300000	8100	7300	11000	> 300000	>80	>80	EC50 [1]: 3200 nM; fold change (FC) [22]: 12; fold change (FC) [23]: 1.9; fold change (FC) [24]: >80; fold change (FC) [25]: 1.6; fold change (FC) [26]: >80
Cc1cn([C@H]2C=C[C@@H](CO)O2)c(=O)[nH]c1=O [STAVUDINE]	480	2200	2800	1400	460	6400	770	600	5500	4200	830	840	880	1100	780	940	560	420	2.3	0.77	EC50 [1]: 510 nM; fold change (FC) [22]: 11; fold change (FC) [23]: 1; fold change (FC) [24]: 7.1; fold change (FC) [25]: 1.1; fold change (FC) [26]: 1.3
C[C@H](Cn1cnc2c(N)ncnc21)OCP(=O)(O)O [TENOFOVIR ANHYDROUS]	650	2700	3600	1700	530	17000	1300	480	1700	1100	1800	1400	750	790	2000	1000	740	500	2.2	0.69	EC50 [27]: > 8500 nM; EC50 [28]: > 6500 nM; EC50 [29]: > 6500 nM; EC50 [30]: > 8000 nM; EC50 [31]: 1000 nM; EC50 [1]: 610 nM; fold change (FC) [22]: 22; fold change (FC) [23]: 0.62; fold change (FC) [24]: 1.4; fold change (FC) [25]: 0.69; fold change (FC) [26]: 0.91
Cc1cn([C@H]2C[C@H](N=[N+]=[N-])[C@@H](CO)O2)c(=O)[nH]c1=O [ZIDOVUDINE]	17	9600	16000	1600	17	> 25000	12	11	2500	4200	1000	560	87	110	770	210	6	4	59	0.63	EC50 [27]: 3000 nM; EC50 [28]: > 340 nM; EC50 [29]: 350 nM; EC50 [30]: 2.7 nM; EC50 [31]: 1.8 nM; fold change (FC) [22]: >920; fold change (FC) [23]: 0.41; fold change (FC) [24]: 150; fold change (FC) [25]: 0.5; fold change (FC) [26]: 7
